ChEMBL document CHEMBL3621126, “Difluoromethyl ketones: Potent inhibitors of wild type and carbamate-insensitive G119S mutant Anopheles gambiae acetylcholinesterase” (Bioorg Med Chem Lett, 2015)
≈ marks a conversion by molar mass, not a printed value.

Experiments:
Acetylcholinesterase [1] = target: T1, Acetylcholinesterase (Anopheles gambiae, UniProt Q869C3); assay: Inhibition of recombinant Anopheles gambiae wild type AChE after 60 mins by Ellman assay
Acetylcholinesterase [2] = target: T2, Acetylcholinesterase (Homo sapiens, UniProt P22303); assay: Inhibition of recombinant human AChE after 10 mins by Ellman assay
T2 sequence (P22303 whole entry): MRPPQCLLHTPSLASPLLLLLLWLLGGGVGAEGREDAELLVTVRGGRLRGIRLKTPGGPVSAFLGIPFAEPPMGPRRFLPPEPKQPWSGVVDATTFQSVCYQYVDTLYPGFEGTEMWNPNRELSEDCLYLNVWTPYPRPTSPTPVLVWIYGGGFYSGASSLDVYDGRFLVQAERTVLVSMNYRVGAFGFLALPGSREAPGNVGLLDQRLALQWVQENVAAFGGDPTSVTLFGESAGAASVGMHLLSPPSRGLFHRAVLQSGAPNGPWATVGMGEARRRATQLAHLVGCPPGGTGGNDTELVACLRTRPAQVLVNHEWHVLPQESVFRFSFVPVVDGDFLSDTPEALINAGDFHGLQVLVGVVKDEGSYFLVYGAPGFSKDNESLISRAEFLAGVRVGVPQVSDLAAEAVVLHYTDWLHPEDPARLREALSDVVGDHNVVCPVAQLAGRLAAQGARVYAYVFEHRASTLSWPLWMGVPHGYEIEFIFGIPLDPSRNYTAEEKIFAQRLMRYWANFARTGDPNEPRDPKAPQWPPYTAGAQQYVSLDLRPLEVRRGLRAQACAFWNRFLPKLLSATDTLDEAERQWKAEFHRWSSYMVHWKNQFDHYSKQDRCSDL

[3] = Inhibition of Anopheles gambiae AChE G119S mutant after 10 mins by Ellman assay
[4] = Inhibition of recombinant Anopheles gambiae AChE G119S mutant after 60 mins by Ellman assay
Acetylcholinesterase [5] = target: T1, Acetylcholinesterase; assay: Inhibition of recombinant Anopheles gambiae wild type AChE after 10 mins by Ellman assay
Anopheles gambiae [6] = assay: Insecticidal activity against Anopheles gambiae G3 assessed as torsal contact toxicity by measuring mortality at 1000 ug/mL after 24 hrs by filter paper based method; type: functional; details: G3, 24 h
How it was run: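 Adult susceptible G3 An. gambiae were tested by the WHO treated-paper tarsal contact protocol. Papers were treated with ethanolic compound solutions at 1000 µg/mL and dried overnight. Mosquitoes were exposed 1 h and mortality recorded after 24 h.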

Acetylcholinesterase [7] = target: T2, Acetylcholinesterase; assay: Inhibition of recombinant human AChE after 60 mins by Ellman assay
[8] = Inhibition of recombinant Anopheles gambiae AChE G119S mutant after 1380 mins by Ellman assay
How it was run: (§1)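 Recombinant G119S mutant An. gambiae AChE; modified Ellman assay in microtiter plates at 23 ± 1°C, pH 7.7, 0.1% (v/v) DMSO. Enzyme preincubated with inhibitor over a range of concentrations before substrate added; inhibitor-free controls flank 10 concentrations, right-hand control used for residual activity (v/v0). IC50 taken from sigmoidal plots of v/v0 versus [I].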

Anopheles gambiae [9] = assay: Insecticidal activity against Anopheles gambiae G3 assessed as mortality at 50 ng/insect after 24 hrs (reference value: 11 +/- 4%); type: functional
Anopheles gambiae [10] = assay: Insecticidal activity against Anopheles gambiae G3 assessed as fumigation mortality at 1000 ng/mL after 24 hrs by mason jar assay; type: functional; details: G3, 24 h
How it was run: (§2)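 Fumigation of adult G3 An. gambiae in a sealed 1 L vessel, with % mortality read after 24 h. Nominal concentration was calculated from the inhibitor mass delivered and the vessel volume.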

[11] = Inhibition of recombinant Anopheles gambiae AChE G119S mutant after 330 mins by Ellman assay; how it was run: as §1
Acetylcholinesterase [12] = target: T2, Acetylcholinesterase; assay: Inhibition of recombinant human AChE by Ellman assay; details: TDE = time-dependent effect
How it was run: (§3)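 Modified Ellman assay in microtiter plates with recombinant enzymes (human AChE, wild-type or G119S Anopheles gambiae AChE). Inhibitor preincubated 10 or 60 min at 23 ± 1°C, pH 7.7, 0.1% (v/v) DMSO, before adding substrate. Ten inhibitor concentrations were run alongside inhibitor-free control wells. IC50 was taken from sigmoidal plots of residual activity (v/v0) vs [I].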

[13] = target: Acetylcholinesterase (Anopheles gambiae) (UniProt Q869C3); assay: Inhibition of recombinant Anopheles gambiae wild type AChE by Ellman assay; details: TDE = time-dependent effect; how it was run: as §3
Sequence of Acetylcholinesterase (Anopheles gambiae) (Q869C3 39-737 limits assumed): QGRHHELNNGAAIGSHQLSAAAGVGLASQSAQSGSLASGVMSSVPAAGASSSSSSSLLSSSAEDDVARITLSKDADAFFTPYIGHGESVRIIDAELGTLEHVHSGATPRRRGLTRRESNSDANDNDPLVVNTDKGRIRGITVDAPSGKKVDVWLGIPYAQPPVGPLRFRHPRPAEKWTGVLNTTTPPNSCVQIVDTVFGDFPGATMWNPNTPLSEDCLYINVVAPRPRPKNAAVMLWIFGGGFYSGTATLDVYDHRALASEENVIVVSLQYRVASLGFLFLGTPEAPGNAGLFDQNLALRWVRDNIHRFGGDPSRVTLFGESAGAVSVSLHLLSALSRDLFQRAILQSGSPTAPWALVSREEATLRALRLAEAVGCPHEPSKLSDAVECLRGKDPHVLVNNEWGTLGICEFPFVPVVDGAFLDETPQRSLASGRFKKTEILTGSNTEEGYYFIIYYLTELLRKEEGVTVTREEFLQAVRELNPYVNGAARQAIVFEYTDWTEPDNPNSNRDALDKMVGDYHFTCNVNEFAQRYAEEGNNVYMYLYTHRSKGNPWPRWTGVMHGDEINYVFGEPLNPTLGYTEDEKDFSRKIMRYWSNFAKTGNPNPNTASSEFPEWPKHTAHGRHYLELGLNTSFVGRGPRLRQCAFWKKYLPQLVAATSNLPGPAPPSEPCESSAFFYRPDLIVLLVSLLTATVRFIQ

Acetylcholinesterase [14] = target: Acetylcholinesterase (Electrophorus electricus, UniProt O42275); assay: Inhibition of electric eel AChE
Sequence of Acetylcholinesterase (Electrophorus electricus, UniProt O42275) (O42275 whole entry): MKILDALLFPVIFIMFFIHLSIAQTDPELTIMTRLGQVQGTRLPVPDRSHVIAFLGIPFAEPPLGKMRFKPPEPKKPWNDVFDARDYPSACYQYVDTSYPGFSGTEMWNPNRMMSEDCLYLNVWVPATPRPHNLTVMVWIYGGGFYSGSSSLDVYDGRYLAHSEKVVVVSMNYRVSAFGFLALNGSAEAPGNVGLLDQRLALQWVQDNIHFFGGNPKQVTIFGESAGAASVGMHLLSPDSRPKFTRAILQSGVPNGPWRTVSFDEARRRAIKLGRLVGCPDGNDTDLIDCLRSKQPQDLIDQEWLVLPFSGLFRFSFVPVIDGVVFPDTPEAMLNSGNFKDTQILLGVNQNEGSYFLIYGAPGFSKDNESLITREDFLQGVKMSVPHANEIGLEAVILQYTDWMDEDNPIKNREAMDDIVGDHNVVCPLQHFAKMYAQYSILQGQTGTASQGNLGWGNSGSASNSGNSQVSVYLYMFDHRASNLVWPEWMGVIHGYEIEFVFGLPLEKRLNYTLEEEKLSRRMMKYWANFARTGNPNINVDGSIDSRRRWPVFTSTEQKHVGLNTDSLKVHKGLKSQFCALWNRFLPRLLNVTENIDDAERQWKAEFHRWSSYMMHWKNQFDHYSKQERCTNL

Anopheles gambiae [15] = assay: Ratio of IC50 for recombinant Anopheles gambiae AChE G119S mutant to IC50 for recombinant wild type Anopheles gambiae AChE after 60 mins
Anopheles gambiae [16] = assay: Insecticidal activity against Anopheles gambiae G3 assessed as torsal contact toxicity by measuring mortality after 24 hrs by filter paper based method; type: functional; details: G3, 24 h
How it was run: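 Adult susceptible G3 An. gambiae were tested by the WHO treated-paper tarsal contact protocol. Papers were treated with ethanolic compound solutions and dried overnight. Mosquitoes were exposed 1 h and mortality recorded 24 h later.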

Anopheles gambiae [17] = assay: Insecticidal activity against Anopheles gambiae G3 assessed as mortality after 24 hrs; type: functional
Anopheles gambiae [18] = assay: Insecticidal activity against Anopheles gambiae G3 assessed as fumigation mortality at 10 ng/mL after 24 hrs by mason jar assay; type: functional; details: G3, 24 h; how it was run: as §2

T1 sequence (Q869C3 whole entry): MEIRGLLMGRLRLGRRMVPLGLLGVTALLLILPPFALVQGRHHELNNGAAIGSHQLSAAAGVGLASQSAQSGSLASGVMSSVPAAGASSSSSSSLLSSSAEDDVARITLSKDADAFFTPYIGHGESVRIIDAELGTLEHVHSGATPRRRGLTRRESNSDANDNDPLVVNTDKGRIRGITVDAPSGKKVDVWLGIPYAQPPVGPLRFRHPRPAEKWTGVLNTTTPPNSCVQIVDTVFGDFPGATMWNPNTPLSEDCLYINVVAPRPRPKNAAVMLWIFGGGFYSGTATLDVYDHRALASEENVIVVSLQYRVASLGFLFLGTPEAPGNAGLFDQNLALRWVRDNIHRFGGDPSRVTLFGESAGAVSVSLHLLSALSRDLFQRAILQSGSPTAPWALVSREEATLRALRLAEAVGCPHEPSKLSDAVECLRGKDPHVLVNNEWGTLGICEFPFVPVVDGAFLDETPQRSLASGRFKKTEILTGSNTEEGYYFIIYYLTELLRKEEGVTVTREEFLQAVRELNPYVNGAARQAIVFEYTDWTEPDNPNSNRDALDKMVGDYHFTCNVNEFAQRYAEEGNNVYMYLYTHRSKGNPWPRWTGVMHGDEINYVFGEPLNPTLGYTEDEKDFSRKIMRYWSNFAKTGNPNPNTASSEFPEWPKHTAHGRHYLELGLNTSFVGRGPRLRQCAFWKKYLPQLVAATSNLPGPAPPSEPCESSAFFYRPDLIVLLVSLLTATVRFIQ

SMILES	IC50 (Acetylcholinesterase [1]) [nM]	IC50 (Acetylcholinesterase [2]) [nM]	IC50 [3] [nM]	IC50 [4] [nM]	IC50 (Acetylcholinesterase [5]) [nM]	mortality at 1000 µg/mL (Anopheles gambiae [6]) [%]	IC50 (Acetylcholinesterase [7]) [nM]	IC50 [8] [nM]	mortality (Anopheles gambiae [9]) [%]	mortality at 1 µg/mL (Anopheles gambiae [10]) [%]	IC50 [11] [nM]	inhibition (Acetylcholinesterase [12])	inhibition [13]	Ki (Acetylcholinesterase [14]) [nM]	Ratio IC50 (Anopheles gambiae [15])	LC50 (Anopheles gambiae [16]) [µg/mL]	LD50 (Anopheles gambiae [17]) [ng]	mortality at 0.01 µg/mL (Anopheles gambiae [18]) [%]
O=C(CF)c1cnn(C2CCCC2)c1	1540	2500	> 10000	> 10000	5860	0	1310	–	–	–	–	–	–	–	–	–	–	–
O=C(c1cnn(C2CCCC2)c1)C(F)F	134	208	3220	3390	106	0	244	–	–	–	–	–	–	–	–	–	–	–
CCC(CC)n1cc(C(=O)C(F)F)cn1	1.22	28.8	680	125	1.01	0	35.2	25.1	21	57	36.7	–	–	–	–	–	–	–
CCCC(C)n1cc(C(=O)CF)cn1 (stereo not drawn)	3290	24200	> 10000	> 10000	3520	20	17600	–	–	–	–	–	–	–	–	–	–	–
CC(C)(C)c1cccc(C(=O)C(F)(F)F)c1	18.1	14.6	> 10000	20800	53.4	8	5	–	–	–	–	tde	tde	–	–	–	–	–
CCCC(C)n1cc(C(=O)C(F)(F)F)cn1 (stereo not drawn)	2.06	7.15	19900	2000	3.74	0	8.37	–	–	–	–	tde	tde	–	–	–	–	–
CCC(CC)n1cc(C(=O)CF)cn1	337	5290	2990	3000	355	85	5190	–	–	8	–	–	–	–	–	–	–	–
CC(C)n1cc(C(=O)CF)cn1	> 10000	> 10000	> 10000	> 10000	> 10000	85	> 10000	–	–	–	–	–	–	–	–	–	–	–
CC(=O)C(F)(F)CCC(C)(C)C	–	–	–	–	–	–	–	–	–	–	–	–	–	1.6	–	–	–	–
CC(C)Cn1cc(C(=O)C(F)(F)F)cn1	1040	591	> 10000	> 10000	950	–	678	–	–	–	–	tde	tde	–	–	–	–	–
C[Si](C)(C)c1cccc(C(=O)C(F)(F)F)c1	257	285	> 10000	10100	848	10	92.9	–	–	–	–	tde	tde	–	–	–	–	–
CCCC(C)n1cc(C(=O)C(F)F)cn1 (stereo not drawn)	29.1	149	797	297	23.4	0	158	–	–	–	–	–	–	–	–	–	–	–
CCC(CC)n1cc(C(=O)C(F)(F)F)cn1	0.68	3.77	> 10000	1730	2.75	40	2.27	–	65	86	–	tde	tde	–	2500	–	–	–
CC(C)n1cc(C(=O)C(F)(F)F)cn1	285	77.5	> 10000	> 10000	142	20	121	–	–	–	–	tde	tde	–	–	–	–	–
CC(C)(C)c1cccc(C(=O)CF)c1	–	–	> 10000	–	–	50	–	–	–	–	–	–	–	–	–	–	–	–
CNC(=O)Oc1ccccc1OC(C)C [PROPOXUR]	43.6	2300	> 10000	> 10000	182	39	590	–	–	0	–	–	–	–	–	32 (≈ 153 µM)	0.2	–
O=C(c1cnn(C2CCCC2)c1)C(F)(F)F	1.54	5.2	> 10000	3520	2.87	40	6.11	–	–	–	–	tde	tde	–	–	–	–	–
CCC(C)n1cc(C(=O)CF)cn1 (stereo not drawn)	2860	16900	> 10000	> 10000	2750	65	18000	–	–	–	–	–	–	–	–	–	–	–
CCC(C)n1cc(C(=O)C(F)F)cn1 (stereo not drawn)	25.2	110	452	185	26.3	50	85.9	–	–	–	–	–	–	–	–	–	–	–
COP(=O)(OC)OC=C(Cl)Cl [DICHLORVOS]	60.1	–	1650	300	324	–	–	–	83	–	–	–	–	–	–	–	–	100
CC(C)n1cc(C(=O)C(F)F)cn1	430	802	8290	8380	354	50	869	–	–	–	–	–	–	–	–	–	–	–
CC(C)(C)c1cccc(C(=O)C(F)F)c1	–	6.05	–	–	–	20	–	–	–	–	–	–	–	–	–	–	–	–
CC(C)Cn1cc(C(=O)CF)cn1	> 10000	> 10000	> 10000	> 10000	> 10000	20	> 10000	–	–	–	–	–	–	–	–	–	–	–
CCC(C)n1cc(C(=O)C(F)(F)F)cn1 (stereo not drawn)	2.29	6.47	8180	2340	2.47	30	8.84	–	–	–	–	tde	tde	–	–	–	–	–
CC(C)Cn1cc(C(=O)C(F)F)cn1	3950	9780	> 10000	> 10000	3000	–	11000	–	–	–	–	–	–	–	–	–	–	–
